Source: ChEMBL document CHEMBL6092224, “The Discovery and Preclinical Profile of ALG-000184, a Prodrug of the Potent Hepatitis B Virus Capsid Assembly Modulator ALG-001075” (J Med Chem, 2024)

Key:
[1] = Plasma protein binding in human at 1 uM incubated for 4 to 24 hrs by equilibrium dialysis method; assay type: ADME, cell-free; conditions: time 4-24 hrs, read-out: PPB (converted)
Summary of the method: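 Rapid equilibrium dialysis in mouse, rat, dog, monkey or human plasma for 4 or 24 h; test concentrations 1, […].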

[2] = Clearance in C57BL/6J mouse at 1 mg/kg, iv by LC-MS/MS analysis; assay type: ADME, organism-based; conditions: in vivo
Summary of the method: (§1)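 Single dose to fasted male C57BL6 mice, Sprague-Dawley rats, beagle dogs and cynomolgus monkeys, either IV at 1 mg/kg or PO as a solution at 5 mg/kg, in 80% PEG 400 in water. Plasma concentrations were measured by LC-MS/MS. PK parameters come from noncompartmental analysis using nominal doses and nominal sampling times.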

[3] = Half life in Sprague-Dawley rat at 1 mg/kg, iv by LC-MS/MS analysis; assay type: ADME, organism-based; conditions: in vivo; summary of the method: as §1
[4] = Half life in Sprague-Dawley rat at 5 mg/kg, po by LC-MS/MS analysis; assay type: ADME, organism-based; conditions: in vivo; summary of the method: as §1
[5] = Volume of distribution at steady state in Beagle dog at 1 mg/kg, iv by LC-MS/MS analysis; assay type: ADME, organism-based, Canis lupus familiaris; conditions: in vivo, read-out: Vdss
Summary of the method: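 Fasted males (C57BL6 mice, Sprague−Dawley rats, beagle dogs, cynomolgus monkeys) given a single IV dose of 1 mg/kg in 80% PEG 400 in water. Plasma concentrations measured by LC-MS/MS. Vss derived by noncompartmental analysis using nominal dose and nominal sampling times.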

[6] = AUC (infinity) in Cynomolgous monkey at 5 mg/kg, po by LC-MS/MS analysis; assay type: ADME, organism-based, Macaca fascicularis; conditions: cynomolgus monkey, in vivo; summary of the method: as §1
[7] = system: Hepatitis B virus; experiment: Antiviral activity against AAV-Hepatitis B virus infected in C57BL/6 mouse assessed as reduction in baseline HBV DNA production at 15 mg/kg, po bid measured after 56 days; assay type: functional; conditions: time 56 day
[8] = Toxicity in C57BL/6 mouse infected with AAV-Hepatitis B virus assessed as change in ALT level at 15 mg/kg, po bid for 56 days followed by induction of compound washout period for 14 days; assay type: organism-based; conditions: in vivo, 1680 h, time 70 day
[9] = target: Broad substrate specificity ATP-binding cassette transporter ABCG2 (Homo sapiens, UniProt Q9UNQ0); experiment: Inhibition of BCRP in human Caco-2 cells using estrone 3-sulfate as substrate; assay type: cell-based
Summary of the method: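 Inhibition of estrone 3-sulfate (5.00 μM) transport in Caco-2 cells was measured at eight concentrations (0.0229–50.0 μM or 0.0457–100 μM). Percent inhibition relative to vehicle control was used to calculate IC50.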

[10] = target: Organic anion transporter 3 (Homo sapiens, UniProt Q8TCC7); experiment: Inhibition of OAT3 (unknown origin) transfected in HEK293 cells; assay type: cell-based
Summary of the method: (§2)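 HEK-293 cells transfected with the uptake transporter; uptake of known probe substrates measured with test compound at eight concentrations (0.0229–50.0 μM or 0.0457–100 μM); inhibition at each concentration used to calculate IC50.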

[11] = Metabolic stability in human assessed as half life at 1 uM incubated upto 180 mins
[12] = Apparent permeability across apical to basal side in human Caco-2 cells at 2 uM incubated for 1 hr; assay type: ADME, cell-based
Summary of the method: (§3)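 Bidirectional transport across Caco-2 cells in HBSS, pH 7.4, 0.1% final DMSO. Compound was tested at 1 or 2 μM for 1 h at 37 °C, 5% CO2. Apical and basal samples gave apparent permeability A→B and B→A, and the efflux ratio.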

[13] = Efflux ratio of apparent permeability in human Caco-2 cells at 2 uM incubated for 1 hr; assay type: ADME, cell-based; summary of the method: as §3
[14] = Plasma protein binding in dog at 2 uM incubated for 4 to 24 hrs by equilibrium dialysis method; assay type: ADME, cell-free, Canis lupus familiaris; conditions: time 4-24 hrs, read-out: PPB (converted)
Summary of the method: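 Rapid equilibrium dialysis in mouse, rat, dog, monkey or human plasma for 4 or 24 h at 2 μM.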

[15] = target: Solute carrier family 22 member 6 (Homo sapiens, UniProt Q4U2R8); experiment: Inhibition of OAT1 (unknown origin) transfected in HEK293 cells; assay type: cell-based; summary of the method: as §2
Chain of Solute carrier family 22 member 6 (Q4U2R8 whole entry): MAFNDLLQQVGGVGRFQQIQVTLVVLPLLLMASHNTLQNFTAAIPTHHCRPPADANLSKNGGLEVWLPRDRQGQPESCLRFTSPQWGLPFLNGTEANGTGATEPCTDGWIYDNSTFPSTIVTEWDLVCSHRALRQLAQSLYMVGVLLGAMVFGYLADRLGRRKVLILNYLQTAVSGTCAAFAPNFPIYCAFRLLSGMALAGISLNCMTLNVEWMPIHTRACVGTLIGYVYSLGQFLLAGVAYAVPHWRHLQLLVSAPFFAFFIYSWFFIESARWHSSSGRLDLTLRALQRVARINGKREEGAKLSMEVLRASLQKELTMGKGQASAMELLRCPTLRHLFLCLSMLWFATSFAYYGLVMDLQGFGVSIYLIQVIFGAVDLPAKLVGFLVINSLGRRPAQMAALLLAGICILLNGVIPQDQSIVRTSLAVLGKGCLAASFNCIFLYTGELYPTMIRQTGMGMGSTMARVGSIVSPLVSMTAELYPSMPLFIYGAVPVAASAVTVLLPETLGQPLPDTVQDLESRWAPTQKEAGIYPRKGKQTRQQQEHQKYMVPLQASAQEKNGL

Chain of Organic anion transporter 3 (Q8TCC7 whole entry): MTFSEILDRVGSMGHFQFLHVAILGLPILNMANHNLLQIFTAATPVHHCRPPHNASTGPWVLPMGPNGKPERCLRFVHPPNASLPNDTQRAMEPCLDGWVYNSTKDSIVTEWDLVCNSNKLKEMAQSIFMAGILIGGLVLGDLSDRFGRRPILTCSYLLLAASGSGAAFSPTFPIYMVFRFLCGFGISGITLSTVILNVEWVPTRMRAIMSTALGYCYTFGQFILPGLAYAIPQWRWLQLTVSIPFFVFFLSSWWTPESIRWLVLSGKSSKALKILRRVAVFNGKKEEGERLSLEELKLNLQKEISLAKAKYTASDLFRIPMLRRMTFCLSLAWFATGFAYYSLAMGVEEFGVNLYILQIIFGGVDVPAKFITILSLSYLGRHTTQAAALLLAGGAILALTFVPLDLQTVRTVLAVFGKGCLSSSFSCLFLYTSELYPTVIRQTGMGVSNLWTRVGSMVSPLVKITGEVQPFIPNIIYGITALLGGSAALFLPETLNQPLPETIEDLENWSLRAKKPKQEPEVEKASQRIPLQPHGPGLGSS
Chain of Broad substrate specificity ATP-binding cassette transporter ABCG2 (Q9UNQ0 whole entry): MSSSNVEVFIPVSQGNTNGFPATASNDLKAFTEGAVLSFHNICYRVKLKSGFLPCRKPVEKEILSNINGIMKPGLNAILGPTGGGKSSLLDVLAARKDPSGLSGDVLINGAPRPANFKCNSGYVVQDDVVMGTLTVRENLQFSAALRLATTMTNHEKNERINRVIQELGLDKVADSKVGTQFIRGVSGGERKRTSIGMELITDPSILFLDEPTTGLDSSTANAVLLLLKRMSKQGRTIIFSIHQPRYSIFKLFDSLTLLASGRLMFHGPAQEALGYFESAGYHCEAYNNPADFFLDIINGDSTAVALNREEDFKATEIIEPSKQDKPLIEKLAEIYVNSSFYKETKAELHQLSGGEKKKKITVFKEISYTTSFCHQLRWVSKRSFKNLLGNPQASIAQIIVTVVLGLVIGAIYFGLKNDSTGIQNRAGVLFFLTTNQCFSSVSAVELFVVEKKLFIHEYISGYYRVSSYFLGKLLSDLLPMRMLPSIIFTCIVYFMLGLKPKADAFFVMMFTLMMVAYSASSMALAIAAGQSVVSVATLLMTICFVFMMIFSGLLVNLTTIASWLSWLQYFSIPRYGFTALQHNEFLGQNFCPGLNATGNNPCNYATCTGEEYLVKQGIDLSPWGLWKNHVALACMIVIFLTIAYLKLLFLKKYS

`C#CC1(NC(=O)C(=O)c2c(C)c(C(=O)Nc3ccc(F)c(C#N)c3)n(C)c2C)COC1` showed a fraction unbound at 1 µM [1] of 0.191, a clearance [2] of 12 mL/min/kg and a half-life [3] of 1.64 h. The half-life [4] was 2.17 h, the Vd [5] was 1.03 L/kg and the AUC(0-inf) [6] was 2190 ng·h/mL. For the same molecule, the Activity [7] was -1.47 log10IU/ml, the Activity [8] was “Non-toxic” and the IC50 [9] was > 11.8 µM. For the same molecule, the IC50 [10] was > 11.8 µM and the half-life at 1 µM [11] was > 6 h.

Molecule `C#CC1(N(COP(=O)([O-])[O-])C(=O)C(=O)c2c(C)c(C(=O)Nc3ccc(F)c(C#N)c3)n(C)c2C)COC1.[Na+].[Na+]` has a Papp A→B at 1 h, 2 µM [12] of 4.6 ×10⁻⁶ cm/s, an efflux ratio at 1 h, 2 µM [13] of 1.9 and a fraction unbound at 2 µM [14] of 0.179. For the same molecule, the IC50 [15] was 10.8 µM.
